In ChEMBL document CHEMBL4304816, “A Novel Biphenyl-based Chemotype of Retinoid X Receptor Ligands Enables Subtype and Heterodimer Preferences” (ACS Med Chem Lett, 2019):
Blank lines part the entries; values can stand above or below the molecule they belong to. Activity calls are given as the source filed them. The rule behind the calls is not given here.

Experiments:
Assay type in all cases: cell-based
[1] = molecular target: T1, Retinoic acid receptor RXR-gamma (Homo sapiens) (UniProt P48443); assay: Agonist activity at Gal4-LBD fused RXRgamma (unknown origin) expressed in HEK293T cells at 0.1 to 3 uM after 14 to 16 hrs in presence of RXR antagonist HX531 by dual-Glo luciferase reporter gene assay
T1 sequence (whole entry): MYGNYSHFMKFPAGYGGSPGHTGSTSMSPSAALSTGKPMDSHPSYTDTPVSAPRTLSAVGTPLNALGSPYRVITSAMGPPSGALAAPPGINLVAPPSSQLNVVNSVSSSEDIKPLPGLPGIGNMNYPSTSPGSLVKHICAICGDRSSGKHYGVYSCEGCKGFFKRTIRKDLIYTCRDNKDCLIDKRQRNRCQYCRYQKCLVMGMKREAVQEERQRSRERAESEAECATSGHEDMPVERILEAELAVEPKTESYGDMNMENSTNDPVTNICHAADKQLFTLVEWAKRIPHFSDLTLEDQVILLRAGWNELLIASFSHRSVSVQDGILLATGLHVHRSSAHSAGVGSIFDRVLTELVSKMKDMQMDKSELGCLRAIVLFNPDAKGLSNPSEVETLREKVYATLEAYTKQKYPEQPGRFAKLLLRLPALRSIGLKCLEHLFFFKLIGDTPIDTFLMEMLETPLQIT

Homo sapiens [2] = species: Homo sapiens; assay: Agonist activity at full-length human PPARgamma/RXR expressed in HEK293T cells at 10 uM after 14 to 16 hrs in presence of 1 uM rosiglitazone by dual-glo luciferase reporter gene assay relative to rosiglitazone
In short: (§1)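 RXR:PPARγ heterodimer reporter assay run with reference PPARγ agonist rosiglitazone (1 μM) co-applied. Read-out is mean relative synergistic activation, from three independent experiments each run in duplicate.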

[3] = molecular target: T2, Retinoic acid receptor RXR-beta (Homo sapiens) (UniProt P28702); assay: Agonist activity at Gal4-LBD fused RXRbeta (unknown origin) expressed in HEK293T cells assessed as fold activation at 10 uM after 14 to 16 hrs by dual-Glo luciferase assay relative to untreated control
T2 sequence (whole entry): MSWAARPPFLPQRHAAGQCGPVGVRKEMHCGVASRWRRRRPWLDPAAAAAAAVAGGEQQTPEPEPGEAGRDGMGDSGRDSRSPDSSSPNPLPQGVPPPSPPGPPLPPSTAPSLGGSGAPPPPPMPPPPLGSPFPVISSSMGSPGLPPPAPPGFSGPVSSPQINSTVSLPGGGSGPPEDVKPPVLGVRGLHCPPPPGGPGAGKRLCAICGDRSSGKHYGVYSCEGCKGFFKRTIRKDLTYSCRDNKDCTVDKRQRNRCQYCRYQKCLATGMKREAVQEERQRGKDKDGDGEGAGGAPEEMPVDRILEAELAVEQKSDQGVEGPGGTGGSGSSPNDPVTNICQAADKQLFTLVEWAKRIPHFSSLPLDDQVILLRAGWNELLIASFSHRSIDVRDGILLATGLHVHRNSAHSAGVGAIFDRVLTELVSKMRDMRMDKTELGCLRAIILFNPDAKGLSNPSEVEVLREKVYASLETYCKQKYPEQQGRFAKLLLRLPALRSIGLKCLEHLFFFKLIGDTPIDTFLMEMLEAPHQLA
In short: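 Gal4-hybrid RXRα/β/γ reporter gene assays in HEK293T cells. Fold activation is the maximal fold activation versus 0.1% DMSO.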

[4] = molecular target: T3, Retinoic acid receptor gamma (Homo sapiens) (UniProt P13631); assay: Agonist activity at Gal4-LBD fused RARgamma (unknown origin) expressed in HEK293T cells after at 20 uM 14 to 16 hrs by dual-Glo luciferase assay
T3 sequence (whole entry): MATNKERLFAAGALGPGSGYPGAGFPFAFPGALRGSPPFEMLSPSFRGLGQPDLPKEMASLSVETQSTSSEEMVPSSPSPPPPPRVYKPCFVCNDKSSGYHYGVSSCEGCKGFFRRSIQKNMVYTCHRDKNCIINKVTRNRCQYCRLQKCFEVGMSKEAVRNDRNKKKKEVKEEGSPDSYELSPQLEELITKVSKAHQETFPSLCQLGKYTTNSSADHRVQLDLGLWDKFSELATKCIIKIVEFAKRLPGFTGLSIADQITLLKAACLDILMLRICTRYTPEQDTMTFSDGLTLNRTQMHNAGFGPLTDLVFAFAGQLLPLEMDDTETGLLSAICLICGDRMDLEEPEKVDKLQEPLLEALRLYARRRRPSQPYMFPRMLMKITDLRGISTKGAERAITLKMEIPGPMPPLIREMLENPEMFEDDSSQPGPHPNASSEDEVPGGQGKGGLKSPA
In short: (§2)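 Gal4-hybrid reporter gene selectivity panel of related nuclear receptors (PPARα/β/γ, RARα/β/γ) in HEK293T cells. Activity is read as mean fold activation versus 0.1% DMSO vehicle, n ≥ 2.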

[5] = molecular target: T4, Peroxisome proliferator-activated receptor gamma (Homo sapiens) (UniProt P37231); assay: Agonist activity at Gal4-LBD fused PPARgamma (unknown origin) expressed in HEK293T cells at 20 uM after 14 to 16 hrs by dual-Glo luciferase assay; in short: as §2
T4 sequence (whole entry): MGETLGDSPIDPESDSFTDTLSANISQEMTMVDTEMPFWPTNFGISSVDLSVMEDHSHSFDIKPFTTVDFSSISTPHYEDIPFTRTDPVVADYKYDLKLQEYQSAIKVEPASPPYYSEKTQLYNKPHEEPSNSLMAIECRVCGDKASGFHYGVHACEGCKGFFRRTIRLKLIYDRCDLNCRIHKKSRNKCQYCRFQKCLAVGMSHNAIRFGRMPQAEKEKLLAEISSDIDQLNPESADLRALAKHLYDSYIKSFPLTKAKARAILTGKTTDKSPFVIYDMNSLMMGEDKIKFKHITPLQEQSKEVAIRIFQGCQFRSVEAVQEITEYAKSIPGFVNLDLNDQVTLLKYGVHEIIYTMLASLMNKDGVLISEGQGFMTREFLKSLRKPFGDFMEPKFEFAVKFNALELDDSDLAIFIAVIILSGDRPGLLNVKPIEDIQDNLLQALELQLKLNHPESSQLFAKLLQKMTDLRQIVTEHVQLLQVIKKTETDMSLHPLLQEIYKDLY

[6] = Agonist activity at full-length human RXR/LXR expressed in HEK293T cells at 20 uM after 14 to 16 hrs by dual-glo luciferase reporter gene assay relative to untreated control; details: HEK-293T, read-out: Activity
In short: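 RXR:LXR or RXR:PPARγ heterodimer reporter assay with test compound alone. Activation expressed relative to 0.1% DMSO vehicle. Three independent experiments, each in duplicate; mean reported.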

Homo sapiens [7] = species: Homo sapiens; assay: Agonist activity at full-length human PPARgamma/RXR expressed in HEK293T cells at 20 uM after 14 to 16 hrs in presence of 1 uM rosiglitazone by dual-glo luciferase reporter gene assay relative to rosiglitazone; in short: as §1
[8] = molecular target: T1, Retinoic acid receptor RXR-gamma (Homo sapiens); assay: Agonist activity at Gal4-LBD fused RXRgamma (unknown origin) expressed in HEK293T cells at 20 uM after 14 to 16 hrs by dual-Glo luciferase assay

Activity [1]: inactive
SMILES: Cc1cc(-c2cc(C(F)(F)F)cc(C(F)(F)F)c2)ccc1CC(=O)O
Activity (Homo sapiens [2]): 84%

fold change (FC) [3]: 31
SMILES: Cc1cc(-c2cc(C(C)(C)C)cc(C(C)(C)C)c2)ccc1C(=O)O

Activity [4]: Active | Activity [5]: Active | Activity [8]: inactive
SMILES: Cc1cc(-c2ccc(C(=O)O)cc2)cc(C(C)(C)C)c1
activity at 20 µM [6]: 87% | Activity (Homo sapiens [7]): 46%
